According to ChEMBL document CHEMBL3580660, “Synthesis and Biological Evaluation of Novel Olean-28,13β-lactams as Potential Antiprostate Cancer Agents” (J Med Chem, 2015):
The source made the active and inactive calls. The rule behind the calls is not given here.

Tests used:
[1] = system: Mus musculus; assay: Acute toxicity in ICR mouse assessed as mortality at 327.8 mg/kg, oral gavage after 1 hr; type: organism-based; conditions: in vivo
How it was run: (§1)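 ICR mice of both sexes, 7 weeks old, held under SPF conditions. Each got one gavage dose (800, 640, 512, 409.6 or 327.8 mg/kg) or vehicle, n = 8 per group. Deaths were recorded at 1 h, 4 h, 3 d and 4–14 d. Behaviour, water and food intake, body weight and activity were followed to day 14. LD50 given with 95% confidence limits.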

[2] = system: DU-145; assay: Induction of cell cycle arrest in human DU145 cells assessed as cells accumulation at G0/G1 phase at 0.16 uM after 24 hrs by propidium iodide staining-based flow cytometry (reference value: 54%); type: functional
[3] = system: Mus musculus; assay: Toxicity in human DU145 cells xenografted in BALB/c mouse assessed as change in body weight at 8.5 mg/kg, oral gavage for 21 days relative to vehicle treated control; type: organism-based, DU-145; conditions: in vivo, 504 h
How it was run: (§2)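 Male BALB/c nude mice (6−8 weeks, 18−22 g) implanted subcutaneously on right axillary flank with 2 × 10^6 DU-145 cells in 0.1 mL saline. At 100 ± 30 mm3 tumors, randomized (n = 5/group) to daily gavage for 21 days; vehicle DMSO/Cremphor EL/PBS 1:1:8. Tumor volume every 3 days; tumors excised and weighed at end; TGI from mean tumor weights vs vehicle; body weight tracked.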

[4] = target: Serine/threonine-protein kinase mTOR (Homo sapiens) (UniProt P42345); assay: Reduction in phosphorylated mTOR protein expression in human DU145 cells at 0.08 to 0.32 uM after 24 hrs by Western blot analysis; type: functional, cell-based; conditions: DU-145
How it was run: (§3)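 DU-145 cells (5 × 10^5/well) in 10% FCS Ham's F-12K overnight, treated in duplicate with compound or vehicle 24 h; lysed (Tris pH 8, EGTA, NaCl, NP-40, Triton X-100), protein by BCA. Blots blocked in 5% milk, probed for AKT, p-AKT Ser473, mTOR, p-mTOR Ser2448, Bax, Bcl-2, β-actin; ECL detection, densitometry relative to control; three separate experiments.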

[5] = system: Mus musculus; assay: Acute toxicity in ICR mouse assessed as mortality at 640 mg/kg, oral gavage after 1 hr; type: organism-based; conditions: in vivo; how it was run: as §1
[6] = system: Mus musculus; assay: Acute toxicity in ICR mouse assessed as mortality at 409.6 mg/kg, oral gavage after 1 hr; type: organism-based; conditions: in vivo; how it was run: as §1
[7] = system: DU-145; assay: Anticancer activity against human DU145 cells xenografted in BALB/c mouse assessed as decrease in tumor growth at 17 mg/kg, oral gavage for 21 days relative to vehicle treated control; type: functional; conditions: DU-145, po, 504 h; how it was run: as §2
[8] = Antiproliferative activity against human BxPC3 cells after 72 hrs by CCK8 assay; type: functional, cell-based; conditions: BXPC-3, 72 h
How it was run: (§4)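 CCK-8 assay: DU-145, H460, Bxpc-3, BEL-7404 and nontumor WPMY-1 cells seeded at 5 × 10^3 cells/well in 10% FCS DMEM overnight, then exposed in triplicate to 0.041−10 μM for 72 h. CCK-8 added for final 30 min, absorbance 450 nm; inhibition relative to medium-only controls after background subtraction; IC50 as concentration giving 50% inhibition.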

[9] = system: DU-145; assay: Antiproliferative activity against human DU145 cells after 72 hrs by CCK8 assay; type: functional, cell-based; conditions: DU-145, 72 h; how it was run: as §4
[10] = system: DU-145; assay: Induction of apoptosis in human DU145 cells assessed as reduction in Bcl2 expression at 0.08 to 0.32 uM after 24 hrs by Western blot analysis; type: functional, cell-based; how it was run: as §3
[11] = Antiproliferative activity against human H460 cells after 72 hrs by CCK8 assay; type: functional, cell-based; conditions: NCI-H460, 72 h; how it was run: as §4
[12] = system: DU-145; assay: Induction of cell cycle arrest in human DU145 cells assessed as cells accumulation at G2/M phase at 0.08 uM after 24 hrs by propidium iodide staining-based flow cytometry (reference value: 22%); type: functional
[13] = Acute toxicity in ICR mouse assessed as survival at 640 mg/kg, oral gavage on day 14; type: organism-based; conditions: in vivo; how it was run: as §1
[14] = system: Mus musculus; assay: Acute toxicity in ICR mouse assessed as mortality at 327.8 mg/kg, oral gavage after 4 hrs; type: organism-based; conditions: in vivo; how it was run: as §1
[15] = system: DU-145; assay: Effect on Akt protein expression in human DU145 cells at 0.08 to 0.32 uM after 24 hrs by Western blot analysis; type: functional, cell-based; how it was run: as §3
[16] = system: DU-145; assay: Induction of apoptosis in human DU145 cells assessed as increase in Bax to Bcl2 ratio at 0.08 to 0.32 uM after 24 hrs by Western blot analysis; type: functional, cell-based; how it was run: as §3
[17] = system: Mus musculus; assay: Acute toxicity in ICR mouse assessed as mortality at 327.8 mg/kg, oral gavage after 4 to 14 days; type: organism-based; conditions: in vivo; how it was run: as §1
[18] = system: Mus musculus; assay: Acute toxicity in ICR mouse assessed as mortality at 327.8 mg/kg, oral gavage after 3 days; type: organism-based; conditions: in vivo, 72 h; how it was run: as §1
[19] = Acute toxicity in ICR mouse assessed as survival at 409.6 mg/kg, oral gavage on day 14; type: organism-based; conditions: in vivo; how it was run: as §1
[20] = system: Mus musculus; assay: Acute toxicity in ICR mouse assessed as mortality at 512 mg/kg, oral gavage after 1 hr; type: organism-based; conditions: in vivo; how it was run: as §1
[21] = Reduction in phosphorylated Akt protein expression in human DU145 cells at 0.08 to 0.32 uM after 24 hrs by Western blot analysis; type: functional, cell-based; conditions: DU-145; how it was run: as §3
[22] = system: DU-145; assay: Induction of cell cycle arrest in human DU145 cells assessed as cells accumulation at G2/M phase at 0.16 uM after 24 hrs by propidium iodide staining-based flow cytometry (reference value: 22%); type: functional
[23] = system: Mus musculus; assay: Acute toxicity in ICR mouse assessed as mortality at 640 mg/kg, oral gavage after 4 hrs; type: organism-based; conditions: in vivo; how it was run: as §1
[24] = Antiproliferative activity against human Bel7404 cells after 72 hrs by CCK8 assay; type: functional, cell-based; conditions: BEL-7404, 72 h; how it was run: as §4
[25] = system: Mus musculus; assay: Acute toxicity in ICR mouse assessed as mortality at 409.6 mg/kg, oral gavage after 4 hrs; type: organism-based; conditions: in vivo; how it was run: as §1
[26] = system: DU-145; assay: Induction of apoptosis in human DU145 cells assessed as chromatin condensation and fragmentation at 0.08 to 0.32 uM after 24 hrs by Hoechst staining-based fluorescence microscopy; type: functional, cell-based
How it was run: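 DU-145 cells exposed 24 h to compound or vehicle (0.1% DMSO), fixed in methanol 30 min, stained with 1 mg/mL Hoechst 33258, and scored under fluorescence microscope for chromatin condensation and nuclear fragmentation; three separate experiments.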

[27] = system: DU-145; assay: Antiproliferative activity against human DU145 cells at 2 uM after 72 hrs by CCK8 assay; type: functional; conditions: DU-145, 72 h
How it was run: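 DU-145 screening at single concentration 2 μM for 72 h, proliferation by CCK-8 (cells 5 × 10^3/well in 10% FCS DMEM). Percent inhibition vs untreated, background-corrected; mean ± SD from three independent experiments.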

[28] = system: DU-145; assay: Induction of cell cycle arrest in human DU145 cells assessed as cells accumulation at G0/G1 phase at 0.08 uM after 24 hrs by propidium iodide staining-based flow cytometry (reference value: 54%); type: functional
[29] = target: Serine/threonine-protein kinase mTOR (Homo sapiens) (UniProt P42345); assay: Effect on mTOR protein expression in human DU145 cells at 0.08 to 0.32 uM after 24 hrs by Western blot analysis; type: functional, cell-based; conditions: DU-145; how it was run: as §3

SMILES: CC1(C)CC[C@]23CC[C@@]4(C)[C@]5(C)CC[C@H]6C(C)(C)C(=O)C(C#N)=C[C@]6(C)C5=CC(=O)[C@@]4([C@@H]2C1)N(C1CCCCC1)C3=O
- Activity [1]: Non-toxic
- Activity [2]: 68%
- Activity [3]: Non-toxic
- inhibition [4]: Active
- Activity [5]: Non-toxic
- Activity [6]: Non-toxic
- inhibition in vivo at 17 mg/kg [7]: 62%
- IC50 [8]: 330 nM
- IC50 [9]: 390 nM
- inhibition [10]: Active
- IC50 [11]: 380 nM
- Activity [12]: 19%
- survival at 14 day [13]: 25%
- Activity [14]: Non-toxic
- Activity [15]: inactive
- Activity [16]: Active
- Activity [17]: Non-toxic
- Activity [18]: Non-toxic
- survival at 14 day [19]: 88%
- Activity [20]: Non-toxic
- inhibition [21]: Active
- Activity [22]: 22%
- Activity [23]: Non-toxic
- IC50 [24]: 460 nM
- Activity [25]: Non-toxic
- Activity [26]: Active
- inhibition at 2 µM [27]: 75%
- Activity [28]: 56%
- Activity [29]: inactive
